Experimental data from different studies.
Compare with care: the assays were run in different laboratories.
Target: Dual specificity protein kinase TTK (TTK, Homo sapiens, UniProt P33981)
Residues used in one study (P33981 1-857): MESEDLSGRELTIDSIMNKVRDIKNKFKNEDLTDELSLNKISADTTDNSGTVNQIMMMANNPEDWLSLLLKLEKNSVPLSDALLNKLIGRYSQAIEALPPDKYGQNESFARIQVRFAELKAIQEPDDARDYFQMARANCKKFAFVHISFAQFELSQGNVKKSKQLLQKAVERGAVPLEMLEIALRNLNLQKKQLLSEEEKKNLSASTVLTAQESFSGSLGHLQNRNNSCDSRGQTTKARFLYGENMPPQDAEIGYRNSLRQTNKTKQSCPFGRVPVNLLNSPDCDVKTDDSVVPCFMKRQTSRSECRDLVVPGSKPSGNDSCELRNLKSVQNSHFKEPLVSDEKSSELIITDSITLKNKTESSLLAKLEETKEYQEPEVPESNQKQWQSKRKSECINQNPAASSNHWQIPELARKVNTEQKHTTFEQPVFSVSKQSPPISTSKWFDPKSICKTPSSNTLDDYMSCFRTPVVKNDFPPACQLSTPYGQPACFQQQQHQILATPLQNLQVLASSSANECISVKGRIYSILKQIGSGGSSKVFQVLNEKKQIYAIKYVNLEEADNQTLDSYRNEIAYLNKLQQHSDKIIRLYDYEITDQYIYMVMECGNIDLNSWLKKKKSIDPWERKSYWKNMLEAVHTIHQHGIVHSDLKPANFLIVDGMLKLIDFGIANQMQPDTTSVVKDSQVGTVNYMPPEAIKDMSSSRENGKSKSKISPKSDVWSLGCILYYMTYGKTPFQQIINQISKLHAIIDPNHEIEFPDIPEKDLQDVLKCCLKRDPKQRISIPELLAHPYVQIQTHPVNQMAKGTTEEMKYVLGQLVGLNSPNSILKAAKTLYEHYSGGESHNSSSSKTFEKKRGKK

Cn1cc(-c2cccc(N3CCc4c(sc5c4CC(C)(C)C5)C3=O)c2CO)cc(Nc2ccncn2)c1=O
inhibition (enzyme activity, inhibitor; 1 µM): -3%

O=c1[nH]c2ccccc2n1C1CCN(Cc2ccc(-c3[nH]c4cc5ncnc5cc4nc3-c3ccccc3)cc2)CC1
remaining signal (cell-free assay; 0.5 µM): 104%

Cc1nn(C)cc1-c1nc2c(N3CCN(Cc4ccc(Cl)cc4)CC3)c(Cl)cnc2[nH]1
remaining binding (binding, competition with immobilised ligand; 1 µM): 100%

COc1ncccc1-c1cnn2ccc(N3CCN(C(=O)OC(C)C)CC3)nc12
remaining binding (binding, competition with immobilised ligand; 1 µM): 100%

Cn1cc(-c2cc(F)cc(N3CCn4c(cc5c4CCCC5)C3=O)c2CO)cc(Nc2ccc(N3CCN(C4COC4)CC3)cn2)c1=O
inhibition (enzyme activity, inhibitor; 0.1 µM): -17%

N#CC1(c2ccccn2)CCN(Cc2cc(C(=O)O)c(=O)n3ccccc23)CC1
remaining binding (cell-free assay, competition with immobilised ligand; 1 µM): 88%

CC(C)(C)c1cc(C=C(C#N)C#N)cc(Br)c1O
remaining activity (enzyme activity, inhibitor; 0.5 µM): 101%

Cn1cncc1[C@@](O)(COc1ccc(C#N)cc1-c1ccc(OC(F)(F)F)cc1)c1ccc(C#N)cc1
remaining binding (cell-free assay, competition with immobilised ligand; 1 µM): 100%

Nc1ncc(-c2nc(N3CCOCC3)nc(N3CCOCC3)n2)c(C(F)F)n1
remaining binding (binding, competition with immobilised ligand; 10 µM): 84%
